This passage reports IC50 and CC50 results from ChEMBL document CHEMBL1139326, “The design, synthesis, and antiviral activity of 4'-azidocytidine analogues against hepatitis C virus replication: the discovery of 4'-azidoarabinocytidine” (J Med Chem, 2009).

Usually IC50 stands for the point on the concentration scale where inhibition reaches its midpoint. The term CC50 denotes the concentration at which the toxic effect on the cells reaches its halfway point. Low values mean harm at low concentration, high ones better tolerance by the cells.

Data set [1] has as its system Hepatitis C virus. In words: Antiviral activity against Hepatitis C virus infected human 2209-23 cells by genotype 1b replicon assay. In kind it is functional, organism-based, Hepacivirus hominis.
Data set [2] in a line: Antiproliferative activity against human 2209-23 cells by [3H]thymidine incorporation scintillation proximity assay. The class given is functional, cell-based. The essentials: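 Cell proliferation was read as uptake of tritiated thymidine into cellular DNA, quantified by scintillation proximity, and reported as an IC50. It served to flag possible loss of selectivity against human polymerases.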
A general note: Dividing cells build labelled thymidine or BrdU into new DNA.

Data set [3] is described as follows: Cytotoxicity against human 2209-23 cells by WST1 cell ciability assay. The class given is cell-based. A general note: Formazan colour is commonly taken as a measure of viable cells.

Molecules are shown by their SMILES. Where only a bound is given, the exact number is not on record here.

Take `C[C@]1(O)[C@H](n2ccc(N)nc2=O)O[C@@](CO)(N=[N+]=[N-])[C@H]1O`: the IC50 in data set [1] is more than 100 µM.

In turn, `[N-]=[N+]=N[C@@]1(CO)C[C@@H](O)[C@H](n2ccc(N)nc2=O)O1` displayed an IC50 in data set [1] of more than 100 µM.

Turning to `C[C@@]1(O)[C@H](n2ccc(N)nc2=O)O[C@@](CO)(N=[N+]=[N-])[C@H]1O`, the IC50 in data set [1] is more than 100 µM.

For the compound `[N-]=[N+]=N[C@]1(CO)O[C@@H](n2ccc(N)nc2=O)[C@@H](O)[C@@H]1O`, the IC50 is more than 100 µM in data set [2] and 0.171 µM in data set [1].

Regarding `[N-]=[N+]=N[C@]1(CO)O[C@@H](n2ccc(N)nc2=O)[C@H](O)[C@H]1O`, inhibition in data set [1] was half-maximal at 27.8 µM (IC50).

The compound `[N-]=[N+]=N[C@]1(CO)O[C@@H](n2ccc(N)nc2=O)[C@H](O)[C@@H]1O` [4'-AZIDOCYTIDINE] yielded an IC50 in data set [2] of more than 100 µM.

In data set [3], `Nc1ccn([C@@H]2O[C@H](CO)[C@@H](O)[C@@H]2O)c(=O)n1` [CYTARABINE] came in with a CC50 of less than 100 µM. In addition, the IC50 in data set [2] was 0.029 µM; in data set [1], 0.02 µM.
